This is an account of results in ChEMBL document CHEMBL4000190, “Novel trifluoromethylated 9-amino-3,4-dihydroacridin-1(2H)-ones act as covalent poisons of human topoisomerase IIα” (Bioorg Med Chem Lett, 2017).

Structures are written as SMILES. The source made the active and inactive calls. The rule behind the calls is not given here.

The target of assay [1] is DNA topoisomerase 2-alpha (Homo sapiens) (UniProt P11388). The assay can be described thus: Poison activity at recombinant human topoisomerase-2alpha expressed in Saccharomyces cerevisiae JEL1 harboring topoisomerase1 deletion mutant assessed as increase in double stranded DNA cleavage up to 1000 uM using supercoiled pBR322 DNA as substrate measured after 6 mins by ethidium bromide staining based agarose gel electrophoresis relative to control. Put shortly: (§1)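 Enhancement of topoisomerase IIα-mediated double-stranded cleavage of negatively supercoiled DNA, measured over a compound concentration range. Cleavage is expressed relative to the baseline of enzyme without compound.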

The target is the same in assay [2]. Description: Poison activity at recombinant human topoisomerase-2alpha expressed in Saccharomyces cerevisiae JEL1 harboring topoisomerase1 deletion mutant assessed as increase in double stranded DNA cleavage at 1 mM using supercoiled pBR322 DNA as substrate preincubated for 1 to 5 mins followed by substrate addition measured after 6 mins by ethidium bromide staining based agarose gel electrophoresis. In outline: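 Topoisomerase IIα was preincubated with 1 mM compound for 1–5 min, then the cleavage reaction was started by adding DNA. Cleavage was followed against preincubation time.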

The target is the same in assay [3]. The assay can be described thus: Inhibition of recombinant human topoisomerase-2alpha mediated DNA ligation expressed in Saccharomyces cerevisiae JEL1 harboring topoisomerase1 deletion mutant at 1 mM measured after 6 mins by ethidium bromide staining based agarose gel electrophoresis. In outline:
(§2)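 Topoisomerase IIα-mediated DNA ligation measured with or without 1 mM compound; controls at 50 µM. Mean ± standard deviation of at least three independent experiments.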

Assay [4] has the same target. Description: Poison activity at recombinant human topoisomerase-2alpha expressed in Saccharomyces cerevisiae JEL1 harboring topoisomerase1 deletion mutant assessed as increase in double stranded DNA cleavage at 1 mM using supercoiled pBR322 DNA as substrate in presence of reducing agent DTT measured after 6 mins by ethidium bromide staining based agarose gel electrophoresis. In outline: (§3)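 Topoisomerase IIα DNA cleavage with 1 mM compound, run without and with 0.5 mM DTT. Controls are no-compound and 50 µM reactions. Mean ± standard deviation of at least three independent experiments.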

Assay [5] has the same target. The assay can be described thus: Poison activity at recombinant human topoisomerase-2alpha expressed in Saccharomyces cerevisiae JEL1 harboring topoisomerase1 deletion mutant assessed as concentration required to triple the level of DNA cleavage complex relative to basal level using supercoiled pBR322 DNA as substrate measured after 6 mins by ethidium bromide staining based agarose gel electrophoresis. Put shortly:
as §1

Assay [6] has the same target. The assay can be described thus: Poison activity at recombinant human topoisomerase-2alpha expressed in Saccharomyces cerevisiae JEL1 harboring topoisomerase1 deletion mutant assessed as double stranded DNA cleavage using supercoiled pBR322 DNA as substrate at 1000 uM measured after 6 mins by ethidium bromide staining based agarose gel electrophoresis relative to control. In outline: as §1

For assay [7] the target is unchanged. Description: Poison activity at recombinant human topoisomerase-2alpha catalytic domain (431 to 1193 residues) assessed as increase in double stranded DNA cleavage at 1 mM using supercoiled pBR322 DNA as substrate measured after 6 mins by ethidium bromide staining based agarose gel electrophoresis. Put shortly: (§4)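 Double-stranded DNA cleavage by full-length topoisomerase IIα and by the catalytic core (lacking N- and C-terminal domains), run in parallel. Compounds at 1 mM; controls at 50 µM; a no-compound baseline is included. Mean ± SD of ≥3 independent experiments.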

The species entered for a further assay is Bos taurus. Description: Activity at calf thymus DNA topoisomerase-1 assessed as DNA intercalation by measuring band shift at 1 mM using pBR322 DNA as substrate measured after 15 mins by ethidium bromide staining based agarose gel electrophoresis relative to control. In outline: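 Topoisomerase I relaxation of negatively supercoiled DNA in the presence of compound. Intercalation is read as a shift of topoisomer bands toward the supercoiled position. Controls are DNA alone and DNA plus topoisomerase I without compound. Gel representative of three independent experiments.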

The target of assay [8] is DNA topoisomerase 2-alpha (Homo sapiens) (UniProt P11388). Description: Inhibition of recombinant human topoisomerase-2alpha mediated DNA ligation expressed in Saccharomyces cerevisiae JEL1 harboring topoisomerase1 deletion mutant at 50 uM measured after 6 mins by ethidium bromide staining based agarose gel electrophoresis. In outline:
as §2

Assay [9] has the same target. Description: Poison activity at recombinant human topoisomerase-2alpha catalytic domain (431 to 1193 residues) assessed as increase in double stranded DNA cleavage at 50 uM using supercoiled pBR322 DNA as substrate measured after 6 mins by ethidium bromide staining based agarose gel electrophoresis. Put shortly: as §4
Assay [10] shares this target. Description: Poison activity at recombinant human topoisomerase-2alpha expressed in Saccharomyces cerevisiae JEL1 harboring topoisomerase1 deletion mutant assessed as increase in double stranded DNA cleavage at 50 uM using supercoiled pBR322 DNA as substrate in presence of reducing agent DTT measured after 6 mins by ethidium bromide staining based agarose gel electrophoresis. Put shortly: as §3

DNA topoisomerase 2-alpha (Homo sapiens), sequence (P11388 whole entry): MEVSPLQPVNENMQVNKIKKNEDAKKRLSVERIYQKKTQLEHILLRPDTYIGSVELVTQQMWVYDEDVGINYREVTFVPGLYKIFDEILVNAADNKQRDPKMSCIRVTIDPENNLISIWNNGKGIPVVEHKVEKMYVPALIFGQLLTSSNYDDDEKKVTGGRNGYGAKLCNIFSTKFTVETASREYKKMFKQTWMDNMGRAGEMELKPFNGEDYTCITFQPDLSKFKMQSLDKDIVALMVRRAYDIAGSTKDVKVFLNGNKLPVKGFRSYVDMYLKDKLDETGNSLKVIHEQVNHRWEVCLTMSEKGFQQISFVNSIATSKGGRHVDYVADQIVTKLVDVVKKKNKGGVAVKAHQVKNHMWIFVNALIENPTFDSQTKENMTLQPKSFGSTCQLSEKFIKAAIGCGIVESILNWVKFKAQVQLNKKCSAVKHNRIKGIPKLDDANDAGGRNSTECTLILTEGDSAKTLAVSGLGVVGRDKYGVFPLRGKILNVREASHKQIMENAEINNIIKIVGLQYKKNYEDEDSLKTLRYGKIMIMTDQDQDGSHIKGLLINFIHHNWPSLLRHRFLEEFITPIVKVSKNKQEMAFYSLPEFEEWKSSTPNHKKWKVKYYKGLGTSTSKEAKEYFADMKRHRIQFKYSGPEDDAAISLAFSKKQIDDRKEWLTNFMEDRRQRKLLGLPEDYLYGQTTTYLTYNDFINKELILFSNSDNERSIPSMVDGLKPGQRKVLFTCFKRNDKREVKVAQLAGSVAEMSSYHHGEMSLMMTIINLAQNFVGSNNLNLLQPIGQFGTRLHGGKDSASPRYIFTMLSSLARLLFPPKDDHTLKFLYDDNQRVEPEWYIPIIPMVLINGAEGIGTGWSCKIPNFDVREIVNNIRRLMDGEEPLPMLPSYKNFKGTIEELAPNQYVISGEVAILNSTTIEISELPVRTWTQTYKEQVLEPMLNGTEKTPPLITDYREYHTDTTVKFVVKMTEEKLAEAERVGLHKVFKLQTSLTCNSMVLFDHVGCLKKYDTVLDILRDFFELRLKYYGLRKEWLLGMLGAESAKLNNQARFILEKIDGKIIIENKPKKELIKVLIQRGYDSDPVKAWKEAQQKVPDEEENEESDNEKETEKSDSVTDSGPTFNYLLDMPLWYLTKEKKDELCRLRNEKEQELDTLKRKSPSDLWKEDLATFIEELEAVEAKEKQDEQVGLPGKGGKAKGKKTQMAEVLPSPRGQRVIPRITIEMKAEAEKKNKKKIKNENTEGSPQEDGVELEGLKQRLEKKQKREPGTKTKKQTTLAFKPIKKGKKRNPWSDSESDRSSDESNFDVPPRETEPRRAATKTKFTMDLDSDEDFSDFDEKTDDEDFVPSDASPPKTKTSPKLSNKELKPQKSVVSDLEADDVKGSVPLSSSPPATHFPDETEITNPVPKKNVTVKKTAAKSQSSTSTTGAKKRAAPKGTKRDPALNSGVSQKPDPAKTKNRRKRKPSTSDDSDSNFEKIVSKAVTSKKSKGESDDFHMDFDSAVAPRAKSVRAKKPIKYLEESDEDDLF

`Nc1c2c(nc3ccc(Br)cc13)CC(C(F)(F)F)CC2=O` (stereo not given): the fold change (FC) in assay [1] is 5.5 to 8.5. Besides, the outcome (in assay [2]; in the assay filed under Bos taurus) was Active. The inhibition entry in assay [3] is “inactive”. Moreover, the result in assay [4] and in assay [7] was inactive. In addition, the Activity in [5] is 90 µM; in assay [6], less than 35%.
Consider `Nc1c2c(nc3ccc(F)cc13)CC(C(F)(F)F)CC2=O` (stereo not given), for which the fold change (FC) in assay [1] lay in the range of 5.5 to 8.5. Further, the inhibition entry in assay [3] was “inactive”. Moreover, the outcome in assay [4] and in assay [7] was inactive. Besides, the Activity is 520 µM in [5] and less than 35% in assay [6]. Further, the outcome in the assay filed under Bos taurus was Active.
Take `Cc1ccc2c(N)c3c(nc2c1)CC(C(F)(F)F)CC3=O` (stereo not given): the result (in assay [2]; in the assay filed under Bos taurus) was Active. The inhibition result in [3] was “inactive”. The result in [4] and in assay [7] was inactive. For the same compound, the Activity in [5] amounted to 800 µM.
As for `O=C1CC(C(F)(F)F)Cc2nc3ccccc3cc21` (stereo not given), the fold change (FC) in [1] lay within 5.5 to 8.5. Further, in assay [3], the inhibition entry was “inactive”. In addition, the Activity in [5] was more than 1000 µM. Further, the outcome in the assay filed under Bos taurus was Active.
With `Nc1c2c(nc3ccccc13)CC(C(F)(F)F)CC2=O` (stereo not given), in [1], the fold change (FC) was in the range of 5.5 to 8.5. Moreover, the outcome (in [2]; in the assay filed under Bos taurus) was Active. Besides, in assay [3], the inhibition entry is “inactive”. Further, the outcome in assay [4] and in assay [7] was inactive. The Activity in assay [5] worked out at 155 µM.
As to `Nc1c2c(nc3ccc([N+](=O)[O-])cc13)CC(C(F)(F)F)CC2=O` (stereo not given), the inhibition result in assay [3] is “inactive”. In [5], the Activity is more than 1000 µM. Further, the outcome in the assay filed under Bos taurus was Active.
On to `c1ccc2nc3ccccc3cc2c1`, for which the Activity in [5] is more than 1000 µM.
Turning to `Nc1c2c(nc3ccc(Cl)cc13)CC(C(F)(F)F)CC2=O` (stereo not given), the fold change (FC) in assay [1] was in the range of 5.5 to 8.5. The outcome (in assay [2]; in the assay filed under Bos taurus) was Active. The inhibition entry in assay [3] is “inactive”. In addition, the outcome in assay [4] and in assay [7] was inactive. In addition, the Activity in assay [5] is 85 µM; in [6], less than 35%.
Regarding `COc1cc(NS(C)(=O)=O)ccc1Nc1c2ccccc2nc2ccccc12`, the inhibition entry in [8] is “Active”. Besides, the Activity in assay [5] is 8.5 µM. Besides, the outcome in assay [9] and in assay [10] was Active.
`COc1cc([C@@H]2c3cc4c(cc3[C@@H](O[C@@H]3O[C@@H]5CO[C@@H](C)O[C@H]5[C@H](O)[C@H]3O)[C@H]3COC(=O)[C@H]23)OCO4)cc(OC)c1O`: the inhibition result in [8] is “Active”. The Activity in assay [5] stood at 32 µM.
